According to publication PMC8246815 (Clinical Pharmacology in Drug Development, 2020):
Where two headings read alike, the source gives them in different places. Blank lines part the entries; values can stand above or below the compound they belong to.

Tests used:
[1] = type: in vivo, human; settings: for Plasma concentrations of the parent compound: single administration of 15 mg deutetrabenazine or 25 mg tetrabenazine tablets, LLOQ 0.100 ng/mL; for Total (α+β)-HTBZ AUC0-t / Total (α+β)-HTBZ AUCinf / Total (α+β)-HTBZ Cmax / Total (α+β)-HTBZ T1/2 / α-HTBZ AUC0-t / α-HTBZ AUCinf / α-HTBZ Cmax / β-HTBZ AUC0-t / β-HTBZ AUCinf / β-HTBZ Cmax / β-HTBZ T1/2 / Total (α+β)-HTBZ Tmax / α-HTBZ Tmax / β-HTBZ Tmax: deutetrabenazine 15 mg single dose; for Total (α+β)-HTBZ AUC0-t / Total (α+β)-HTBZ AUCinf / Total (α+β)-HTBZ Cmax / Total (α+β)-HTBZ T1/2 / α-HTBZ AUC0-t / α-HTBZ AUCinf / α-HTBZ Cmax / β-HTBZ AUC0-t / β-HTBZ AUCinf / β-HTBZ Cmax / β-HTBZ T1/2: mean (CV%); for Total (α+β)-HTBZ Tmax / α-HTBZ Tmax / β-HTBZ Tmax: median (range)
Method in brief: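 Randomised crossover in 25 healthy subjects, five periods over 17 days, all in clinic. Single oral dose: 15 mg of each of two test-compound tablet formulations, fed or fasted, or 25 mg non-deuterated reference fasted. Fasted means an overnight fast of ≥10 h; fed means an FDA-definition high-fat (50% calories), 800–1000 calorie meal. Plasma dihydro metabolites sampled predose and over 72 h; values below LLOQ set to LLOQ where flanked by measurable ones. Non-compartmental AUC and Cmax; ANOVA on ln values (subject, period, treatment); back-transformed geometric mean ratios with 90% CI.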

[2] = system: chorea in patients with HD; settings: 12 weeks; cited from earlier work
[3] = Safety assessments, study AUS-SD-809-CTP-07; type: in vivo, human; settings: for Serious AEs: healthy volunteers; for Laboratory parameters, vital signs and physical examination: single or multiple doses
Method in brief: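 Healthy subjects, single 15 mg dose in part 1 and single or repeated 7.5–22.5 mg doses in part 2. Adverse-event monitoring, physical examination, vital signs, standard 12-lead ECG, PHQ-9, C-SSRS and laboratory tests repeated throughout, including 72 h after each dose in part 1. For preliminary QTc assessment, triplicate digital 12-lead ECGs recorded on part 2 dosing days 1 and 4.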

[4] = type: in vivo, human
Method in brief: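 Healthy subjects given 18 mg test compound after a standard meal or after a high-fat meal. For the dose-proportionality arms, doses of 6, 12, 18 and 24 mg were given with a standard meal and compared as dose-normalised parameters. Plasma dihydro metabolites analysed by non-compartmental Cmax, AUC0-t and AUCinf. ANOVA on ln values; geometric mean ratios with 90% CI, back-transformed.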

[5] = Study AUS-SD-809-CTP-07 part 2: single and repeated; type: in vivo, human; settings: for α-HTBZ Cmin / (α+β)-HTBZ Cmin / β-HTBZ Cmin: steady state, mean (CV%); for α-HTBZ Cmin: 0-12 h; for Linear regression model slope (zero intercept) / Power regression model α (parameter = α × dose^β) / Power regression model β (exponent of dose): deutetrabenazine fed
Method in brief: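 Two groups of 12 healthy subjects over 20 days; the second group dosed ≥7 days after the first. Test compound given at 7.5, 15 and 22.5 mg after a standard meal; non-deuterated reference 25 mg fasted. Single doses on days 1 and 4, ≥72 h apart, with full plasma profiles. Dosing every 12 h from day 7 for 3.5 days, with predose troughs used to confirm steady state. Cmin taken as the minimum over 0–12 h. Power (parameter = α × dose^β) and zero-intercept linear regressions fitted to single-dose AUCinf, steady-state AUC0-12 and Cmax.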

[6] = system: tardive dyskinesia; settings: cited from earlier work
[7] = system: chorea associated with Huntington's disease; settings: cited from earlier work
[8] = system: VMAT2; settings: cited from earlier work
[9] = deutetrabenazine 18 mg high-fat/high-calorie meal versus standard meal
[10] = deutetrabenazine 18 mg, high-fat/high-calorie meal
[11] = deutetrabenazine 18 mg, standard meal
[12] = deutetrabenazine 7.5 mg twice daily fed
[13] = deutetrabenazine 15 mg twice daily fed
[14] = deutetrabenazine 22.5 mg twice daily fed
[15] = total (α+β)-HTBZ AUC0-12 (steady state)
[16] = total (α+β)-HTBZ AUCinf (single dose)
[17] = LS geometric mean ratio deutetrabenazine 15 mg fed / tetrabenazine 25 mg fasted
[18] = deutetrabenazine 15 mg high-fat/high-calorie meal versus fasted
[19] = deutetrabenazine 15 mg, high-fat/high-calorie meal

- Plasma concentrations of the parent compound [1]: near or at the LLOQ
Compound: COc1cc2c(cc1OC)C1CC(=O)C(CC(C)C)CN1CC2 (stereo not shown) [Tetrabenazine, reference compound]
- Chorea severity compared with placebo-treated patients [2]: significantly reduced chorea severity
- Serious AEs [3]: One serious AE of vessel puncture‐site reaction
- Subjects with change from predose in QTc of >30 milliseconds ([3]; in vivo): No subject
- Subjects with postdose QTc > 450 milliseconds ([3]; in vivo): No subject
- Laboratory parameters, vital signs and physical examination [3]: no clinically significant abnormalities

- Total (α+β)-HTBZ AUC0-t % ratio [4, 9]: 107.0%
- Total (α+β)-HTBZ AUCinf % ratio [4, 9]: 106.4%
- Total (α+β)-HTBZ Cmax % ratio [4, 9]: 104.2%
- Total (α+β)-HTBZ T1/2 % ratio [4, 9]: 101.8%
- Total (α+β)-HTBZ AUC0-t, LS mean [4, 10]: 408 ng·h/mL
- Total (α+β)-HTBZ AUCinf, LS mean [4, 10]: 419 ng·h/mL
- Total (α+β)-HTBZ Cmax, LS mean [4, 10]: 48.4 ng/mL
- Total (α+β)-HTBZ AUC0-t, LS mean [4, 11]: 382 ng·h/mL
- Total (α+β)-HTBZ AUCinf, LS mean [4, 11]: 394 ng·h/mL
- Total (α+β)-HTBZ Cmax, LS mean [4, 11]: 46.5 ng/mL
- Total (α+β)-HTBZ T1/2, LS mean [4, 11]: 9.7 h
- α-HTBZ Cmin [5, 12]: 7.2 (41) ng/mL
- (α+β)-HTBZ Cmin [5, 12]: 10.1 (48) ng/mL
- β-HTBZ Cmin [5, 12]: 2.8 (71) ng/mL
- α-HTBZ Cmin [5, 13]: 15.6 (37) ng/mL
- (α+β)-HTBZ Cmin [5, 13]: 21.1 (41) ng/mL
- β-HTBZ Cmin [5, 13]: 5.5 (54) ng/mL
- α-HTBZ Cmin [5, 14]: 26.3 (40) ng/mL
- (α+β)-HTBZ Cmin [5, 14]: 39.5 (59) ng/mL
- β-HTBZ Cmin [5, 14]: 13.1 (102) ng/mL
- Exposure to β-HTBZ relative to α-HTBZ ([5]; single-dose and repeated deutetrabenazine administration): approximately one‐third
- Linear regression model slope (zero intercept) [5, 15]: 32.4
- Power regression model α (parameter = α × dose^β) [5, 15]: 17.8
- Power regression model β (exponent of dose) [5, 15]: 1.2
- Linear regression model slope (zero intercept) [5, 16]: 26.9
- Power regression model α (parameter = α × dose^β) [5, 16]: 17.0
- Power regression model β (exponent of dose) [5, 16]: 1.1
- Total (α+β)-HTBZ AUC0-t % ratio (90%CI) [1, 17]: 126.6 (115.8‐138.4) %
- Total (α+β)-HTBZ AUCinf % ratio (90%CI) [1, 17]: 127.7 (116.7‐139.6) %
- Total (α+β)-HTBZ Cmax % ratio (90%CI) [1, 17]: 51.4 (46.0‐57.4) %
- α-HTBZ AUCinf % ratio (90%CI) [1, 17]: 129.7 (118.1‐142.5) %
- α-HTBZ Cmax % ratio (90%CI) [1, 17]: 49.3 (44.5‐54.7) %
- β-HTBZ AUC0-t % ratio (90%CI) [1, 17]: 117.0 (104.5‐131.1) %
- β-HTBZ AUCinf % ratio (90%CI) [1, 17]: 119.9 (105.5‐136.2) %
- β-HTBZ Cmax % ratio (90%CI) [1, 17]: 55.3 (47.7‐64.2) %
- Increase of AUCinf of (α+β)-HTBZ with food ([1]; deutetrabenazine 15 mg high-fat meal vs fasted): about 11%
- Total (α+β)-HTBZ AUC0-t % ratio [1, 18]: 111.5%
- Total (α+β)-HTBZ AUCinf % ratio [1, 18]: 110.6%
- Total (α+β)-HTBZ Cmax % ratio [1, 18]: 149.7%
- Total (α+β)-HTBZ T1/2 % ratio [1, 18]: 75.3%
- Total (α+β)-HTBZ AUC0-t ([1]; fasted): 263 (45) ng·h/mL
- Total (α+β)-HTBZ AUCinf ([1]; fasted): 273 (45) ng·h/mL
- Total (α+β)-HTBZ Cmax ([1]; fasted): 22.5 (36) ng/mL
- Total (α+β)-HTBZ T1/2 ([1]; fasted): 9.4 (25) h
- α-HTBZ AUC0-t ([1]; fasted): 185 (25) ng·h/mL
- α-HTBZ AUCinf ([1]; fasted): 196 (24) ng·h/mL
- α-HTBZ Cmax ([1]; fasted): 14.2(34) ng/mL
- β-HTBZ AUC0-t ([1]; fasted): 74.2 (108) ng·h/mL
- β-HTBZ AUCinf ([1]; fasted): 81.4 (105) ng·h/mL
- β-HTBZ Cmax ([1]; fasted): 8.43 (48) ng/mL
- β-HTBZ T1/2 ([1]; fasted): 6.6 (56) h
- Total (α+β)-HTBZ Tmax ([1]; fasted): 2.3 (1.0‐8.0) h
- α-HTBZ Tmax ([1]; fasted): 2.5 (1.0‐8.0) h
- β-HTBZ Tmax ([1]; fasted): 2.5 (1.0‐8.0) h
- Total (α+β)-HTBZ AUC0-t ([1]; fed (high-fat meal)): 296 (48) ng·h/mL
- Total (α+β)-HTBZ AUCinf ([1]; fed (high-fat meal)): 305 (46) ng·h/mL
- Total (α+β)-HTBZ Cmax ([1]; fed (high-fat meal)): 33.3 (33) ng/mL
- Total (α+β)-HTBZ T1/2 ([1]; fed (high-fat meal)): 7.0 (23) h
- α-HTBZ AUC0-t ([1]; fed (high-fat meal)): 207 (30) ng·h/mL
- α-HTBZ AUCinf ([1]; fed (high-fat meal)): 217 (29) ng·h/mL
- α-HTBZ Cmax ([1]; fed (high-fat meal)): 20.8 (27) ng/mL
- β-HTBZ AUC0-t ([1]; fed (high-fat meal)): 85.6 (102) ng·h/mL
- β-HTBZ AUCinf ([1]; fed (high-fat meal)): 102 (92) ng·h/mL
- β-HTBZ Cmax ([1]; fed (high-fat meal)): 12.7 (50) ng/mL
- β-HTBZ T1/2 ([1]; fed (high-fat meal)): 4.6 (63) h
- Total (α+β)-HTBZ Tmax ([1]; fed (high-fat meal)): 6.0 (1.5‐8.0) h
- α-HTBZ Tmax ([1]; fed (high-fat meal)): 6.0 (1.0‐8.0) h
- β-HTBZ Tmax ([1]; fed (high-fat meal)): 6.0 (1.5‐8.0) h
- Total (α+β)-HTBZ AUC0-t, LS mean ([1]; deutetrabenazine 15 mg, fasted): 244.6 ng·h/mL
- Total (α+β)-HTBZ AUCinf, LS mean ([1]; deutetrabenazine 15 mg, fasted): 254.9 ng·h/mL
- Total (α+β)-HTBZ Cmax, LS mean ([1]; deutetrabenazine 15 mg, fasted): 21.2 ng/mL
- Total (α+β)-HTBZ AUC0-t, LS mean [1, 19]: 272.8 ng·h/mL
- Total (α+β)-HTBZ AUCinf, LS mean [1, 19]: 282.0 ng·h/mL
- Total (α+β)-HTBZ Cmax, LS mean [1, 19]: 31.7 ng/mL
- Total (α+β)-HTBZ T1/2, LS mean [1, 19]: 6.8 h
- Effect of food on exposure to total (α+β)-HTBZ, as measured by AUC ([1]; deutetrabenazine fed vs fasted): no effect
- Plasma concentrations of the parent compound [1]: near or at the LLOQ
Compound: [2H]C([2H])([2H])Oc1cc2c(cc1OC([2H])([2H])[2H])C1CC(=O)C(CC(C)C)CN1CC2 (stereo not shown) [Deutetrabenazine]
- Change in the Abnormal Involuntary Movement Scale scores [6]: significantly reduced TD
- Mean difference in total maximal chorea score compared with placebo treatment [7]: −2.5 unit
- Mean Unified Huntington's Disease Rating Scale total maximal chorea score ([7]; weeks 9-12, twice a day, baseline 12.1): 7.7
- Serious AEs [3]: No serious AEs
- Most frequent AEs reported as possibly drug related ([3]; in vivo): Somnolence and headache
- Subjects with change from predose in QTc of >30 milliseconds ([3]; in vivo): No subject
- Subjects with postdose QTc > 450 milliseconds ([3]; in vivo): No subject
- Tolerability ([3]; single 15 mg (part 1) and single/repeated 7.5-22.5 mg (part 2)): well tolerated
- Laboratory parameters, vital signs and physical examination [3]: no clinically significant abnormalities

Compound: α‐dihydrotetrabenazine [α‐HTBZ]
- Inhibition of VMAT2 [8]: potent inhibitors

Compound: COc1cc2c(cc1OC)[C@H]1C[C@H](O)[C@H](CC(C)C)CN1CC2 [β‐HTBZ, β‐dihydrotetrabenazine]
- Inhibition of VMAT2 [8]: potent inhibitors
